Among the data in ChEMBL document CHEMBL4270570 (Eur J Med Chem, 2018) are IC50, EC50 and CC50 values, retold here.

Series [1] concerns the target Human immunodeficiency virus type 1 reverse transcriptase (Human immunodeficiency virus 1, UniProt Q72547). Nature of the series: Inhibition of HIV1 reverse transcriptase RNaseH activity using 3'-fluorescein/5'-Dabcyl labeled HTS-1 substrate.
Series [2] relates to Human immunodeficiency virus 1. Briefly: Antiviral activity against HIV1 infected in CD4/CXCR4/CCR5 expressing human P4R5 MAGI cells preincubated with cells for 24 hrs followed by viral infection measured after 48 hrs by beta-galactosidase reporter gene assay. It is filed as functional, organism-based.
Series [3] in a line: Cytotoxicity against human P4R5 MAGI cells. It is filed as cell-based. The essentials: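 P4R5 cells express CD4, CXCR4, CCR5 and an HIV LTR-driven β-galactosidase reporter. They were seeded at 4×10^3 cells per well in DMEM/10% FBS with puromycin (1 µg/mL).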
Series [4] deals with Human immunodeficiency virus type 1 integrase (Human immunodeficiency virus 1, UniProt Q7ZJM1). Briefly: Inhibition of HIV integrase strand transfer activity using 5'-biotin/3'-Cy5-labeled DNA substrate preincubated for 5 mins followed by substrate addition measured after 30 mins by HTS assay.
Sequence of Human immunodeficiency virus type 1 integrase (Q7ZJM1 whole entry): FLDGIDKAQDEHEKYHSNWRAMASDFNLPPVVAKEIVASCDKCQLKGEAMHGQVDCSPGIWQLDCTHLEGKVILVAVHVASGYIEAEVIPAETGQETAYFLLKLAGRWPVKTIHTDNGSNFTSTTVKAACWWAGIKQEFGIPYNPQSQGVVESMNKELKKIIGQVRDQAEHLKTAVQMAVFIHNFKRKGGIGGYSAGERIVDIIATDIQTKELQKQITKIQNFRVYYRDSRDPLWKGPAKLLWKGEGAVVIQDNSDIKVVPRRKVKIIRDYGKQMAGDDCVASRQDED
In series [5] the target is Gag-Pol polyprotein (Human immunodeficiency virus type 1 group M subtype B (isolate HXB2)(HIV-1), UniProt P04585). Briefly: Inhibition of HIV1 reverse transcriptase polymerase activity using 18 nucleotide DNA primer and 100 nucleotide DNA template after 30 mins. Also on record: species or system Human immunodeficiency virus 1. The method in brief: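 Full-length RT at 20 nM with 40 nM template/primer (18-nt DNA primer on 100-nt DNA template) and 10 µM dNTPs in 50 mM Tris pH 7.8, 50 mM NaCl. Started with 6 mM MgCl2, with 1% DMSO and increasing compound concentrations. Primer extension ran 30 min at 37 °C and was stopped with 100 mM EDTA.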

For `COc1ccc(Sc2cc(=O)n(O)c(=O)[nH]2)cc1`, the IC50 was 12 nM in series [1], 3600 nM in series [4] and greater than 10 µM in series [5]. The EC50 in series [2] is greater than 20 µM. The compound further came in with a 50% cytotoxic concentration (CC50) in series [3] greater than 100 µM.
On the same counts, the results for `O=c1cc(Sc2ccccc2C(F)(F)F)[nH]c(=O)n1O` are 12 nM, 880 nM, greater than 10 µM, 6.6 µM and greater than 100 µM.
Taken in the same sequence, the figures for `O=c1cc(Sc2ccccc2Br)[nH]c(=O)n1O` were 8 nM, 1100 nM, greater than 10 µM, 6.5 µM and greater than 100 µM.
On the same counts, the results for `COc1cccc(-c2ccc(Sc3cc(=O)n(O)c(=O)[nH]3)cc2)c1` are 5 nM, greater than 1000 nM, 10 µM, 7.7 µM and greater than 100 µM.
Consider `O=c1cc(Sc2cccc(-c3ccc(Cl)cc3)c2)[nH]c(=O)n1O`, for which the half-inhibitory concentration (IC50) was 5 nM in series [1], greater than 1000 nM in series [4] and 7.8 µM in series [5]. In series [2], this compound registered an EC50 of 10 µM. In series [3], this compound came in with a CC50 greater than 100 µM.
On the same counts, the results for `COc1ccc(-c2ccc(Sc3cc(=O)n(O)c(=O)[nH]3)cc2)cc1F` are 4 nM, greater than 140 nM, 6.8 µM, 8 µM and greater than 100 µM.
As for `O=c1cc(Sc2ccccc2F)[nH]c(=O)n1O`, the IC50 in series [1] is 15 nM; in series [4], 770 nM; in series [5], greater than 10 µM. The compound further gave an EC50 in series [2] of 4.7 µM. The compound also came in with a CC50 in series [3] greater than 100 µM.
Take `O=c1[nH]c(Sc2ccc(Br)cc2)c(I)c(=O)n1O`: the IC50 is 120 nM in series [1] and 0.46 µM in series [5].
As to `O=c1cc(Sc2ccc(-c3ccc(F)cc3)cc2)[nH]c(=O)n1O`, the IC50 in series [1] was 6 nM; in series [4], greater than 1000 nM; in series [5], greater than 10 µM. This compound also came in with an EC50 in series [2] of 12 µM. The cytotoxic concentration (CC50) in series [3] was greater than 100 µM.
On the same counts, the results for `O=c1cc(Sc2cccc(F)c2)[nH]c(=O)n1O` are 14 nM, 490 nM, greater than 10 µM, 9.1 µM and greater than 100 µM.
On the same counts, the results for `O=c1cc(Sc2ccc(C(F)(F)F)cc2)[nH]c(=O)n1O` are 31 nM, greater than 10000 nM, greater than 10 µM, greater than 20 µM and greater than 100 µM.
On to `COc1cccc(-c2ccc(Nc3cc(=O)n(O)c(=O)[nH]3)cc2)c1`, for which, in series [2], the EC50 is greater than 25 µM. This compound also displayed a CC50 in series [3] greater than 25 µM.
As to `O=c1cc(Sc2ccc(Br)cc2)[nH]c(=O)n1O`, the results for the IC50 in series [1] and in series [5] were 10 nM and 7 µM, respectively.
In the case of `O=c1cc(Sc2cccc(-c3cccc(C(F)(F)F)c3)c2)[nH]c(=O)n1O`, the figures for the 50% inhibitory concentration (IC50) in series [1], in series [4] and in series [5] were 7 nM, greater than 1000 nM and 7.7 µM, respectively. The same compound came in with an EC50 in series [2] of 8.3 µM. In series [3], the cytotoxic concentration (CC50) was greater than 100 µM.
Taken in the same sequence, the figures for `O=c1cc(Sc2ccc(F)cc2)[nH]c(=O)n1O` were 37 nM, 6800 nM, greater than 10 µM, greater than 20 µM and greater than 100 µM.
Taken in the same sequence, the figures for `O=c1cc(Sc2ccccc2)[nH]c(=O)n1O` were 16 nM, 1100 nM, greater than 10 µM, 11 µM and greater than 100 µM.
Taken in the same sequence, the figures for `O=c1cc(Sc2ccc(-c3ccc(Cl)cc3)cc2)[nH]c(=O)n1O` were 7 nM, greater than 1000 nM, greater than 10 µM, 16 µM and greater than 100 µM.
Regarding `Cc1ccc(-c2ccc(Sc3cc(=O)n(O)c(=O)[nH]3)cc2)cc1`, the IC50 was 6 nM in series [1], greater than 1000 nM in series [4] and 7 µM in series [5]. Also, in series [2], a half-maximal effect (EC50) was put at 7.5 µM. In series [3], this compound showed a CC50 greater than 100 µM.
Consider `CCc1ccc(Sc2cc(=O)n(O)c(=O)[nH]2)cc1`, for which the IC50 in series [1] was 10 nM; in series [4], 1300 nM; in series [5], greater than 10 µM. Also, the EC50 in series [2] came out at 11 µM. In series [3], this compound registered a CC50 greater than 100 µM.
On the same counts, the results for `COc1cccc(Sc2cc(=O)n(O)c(=O)[nH]2)c1` are 13 nM, 2700 nM, greater than 10 µM, 16 µM and greater than 100 µM.
As to `O=c1cc(Sc2cccc(-c3cccc(F)c3)c2)[nH]c(=O)n1O`, the IC50 in series [1] turned out to be 6 nM; in series [4], 240 nM; in series [5] it was 9.6 µM. This compound also had an EC50 in series [2] of 6.5 µM. For the same compound, in series [3], the CC50 is greater than 100 µM.
On the same counts, the results for `COc1ccc(-c2ccc(Sc3cc(=O)n(O)c(=O)[nH]3)cc2)cc1` are 6 nM, greater than 100000 nM, 10 µM, 10 µM and greater than 100 µM.
On the same counts, the results for `O=c1cc(Sc2ccc(-c3cccc(C(F)(F)F)c3)cc2)[nH]c(=O)n1O` are 8 nM, greater than 100000 nM, greater than 10 µM, greater than 20 µM and greater than 100 µM.
On the same counts, the results for `Cc1cc(-c2ccc(Sc3cc(=O)n(O)c(=O)[nH]3)cc2)ccc1F` are 5 nM, greater than 10000 nM, greater than 10 µM, 18 µM and greater than 100 µM.
Take `COc1ccccc1Sc1cc(=O)n(O)c(=O)[nH]1`: the IC50 in series [1] is 17 nM; in series [4], 8400 nM; in series [5], greater than 10 µM. This compound returned an EC50 in series [2] of 9 µM. In series [3], the 50% cytotoxic concentration (CC50) is greater than 100 µM.
Taken in the same sequence, the figures for `O=c1cc(Sc2ccc(O)cc2)[nH]c(=O)n1O` were 11 nM, 1600 nM, greater than 10 µM, greater than 20 µM and greater than 100 µM.
Taken in the same sequence, the figures for `O=c1cc(Sc2cccc(Br)c2)[nH]c(=O)n1O` were 11 nM, 1200 nM, greater than 10 µM, 8.2 µM and greater than 100 µM.
On the same counts, the results for `O=c1cc(Sc2cccc(-c3ccc(F)c(Cl)c3)c2)[nH]c(=O)n1O` are 5 nM, greater than 1000 nM, 5.6 µM, 11 µM and greater than 100 µM.
Consider `CCc1ccccc1Sc1cc(=O)n(O)c(=O)[nH]1`, for which the results for the concentration for half-maximal inhibition (IC50) in series [1], in series [4] and in series [5] were 10 nM, 750 nM and greater than 10 µM, respectively. The compound also came in with an EC50 in series [2] of 6.2 µM. The compound also had a 50% cytotoxic concentration (CC50) in series [3] greater than 100 µM.
`O=c1[nH]c(Sc2ccc(Br)cc2)c(Br)c(=O)n1O`: the IC50 in series [1] came out at 70 nM; in series [5] it was 5 µM.
Regarding `O=c1cc(Sc2ccc(-c3cccc(F)c3)cc2)[nH]c(=O)n1O`, the results for the IC50 in series [1], in series [4] and in series [5] were 5 nM, greater than 1000 nM and 10 µM, respectively. The compound also came in with an EC50 in series [2] of 7.2 µM. In addition, the CC50 in series [3] was greater than 100 µM.
Taken in the same sequence, the figures for `O=c1cc(Sc2cccc(-c3ccc(C(F)(F)F)cc3)c2)[nH]c(=O)n1O` were 7 nM, greater than 140 nM, 10 µM, 11 µM and greater than 100 µM.
With `O=c1cc(Sc2ccc(-c3ccccc3)cc2)[nH]c(=O)n1O`, the IC50 in series [1] came to 90 nM; in series [5], 3.2 µM.
Take `O=c1cc(Sc2cccc(C(F)(F)F)c2)[nH]c(=O)n1O`: the IC50 in series [1] is 13 nM; in series [4] it was 880 nM; in series [5], greater than 10 µM. The midpoint of the response in series [2], the EC50, lay at 6.2 µM. The CC50 in series [3] was greater than 100 µM.
Regarding `O=c1cc(Sc2cccc(Cl)c2)[nH]c(=O)n1O`, the IC50 in series [1] is 11 nM; in series [4], 590 nM; in series [5] it was greater than 10 µM. The compound also registered a 50% effective concentration (EC50) in series [2] of 6.3 µM. In addition, the CC50 in series [3] is greater than 100 µM.
On the same counts, the results for `O=c1cc(Sc2cccc(-c3ccc(F)cc3)c2)[nH]c(=O)n1O` are 5 nM, greater than 140 nM, 9.9 µM, 5 µM and greater than 100 µM.
As for `COc1cc(OC)cc(-c2ccc(Sc3cc(=O)n(O)c(=O)[nH]3)cc2)c1`, the IC50 was 6 nM in series [1], greater than 100000 nM in series [4] and greater than 10 µM in series [5]. Also, the EC50 in series [2] was 17 µM. Moreover, the CC50 in series [3] was greater than 100 µM.
Taken in the same sequence, the figures for `O=c1cc(Sc2ccc(-c3ccc(C(F)(F)F)cc3)cc2)[nH]c(=O)n1O` were 39 nM, greater than 1000 nM, 8.4 µM, 12 µM and greater than 100 µM.
Taken in the same sequence, the figures for `O=c1cc(Sc2cccc3ccccc23)[nH]c(=O)n1O` were 7 nM, 790 nM, 10 µM, 6.3 µM and greater than 100 µM.
